Measured values from ChEMBL document CHEMBL3102839, “Growth inhibitory activity for cancer cell lines of lapachol and its natural and semi-synthetic derivatives” (Bioorg Med Chem Lett, 2014).

Assays:
[1] = Growth inhibition of human Hs683 cells by MTT assay; assay type: functional, cell-based; conditions: Hs 683
How it was run: (§1)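 In vitro MTT colorimetric read-out of growth inhibition. Each compound was run across a six-line human cancer panel chosen for differing resistance to pro-apoptotic stimuli. IC50 was taken as the growth inhibitory concentration. No reference drug was included.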

A549 = test: Growth inhibition of human A549 cells by MTT assay; assay type: functional, cell-based; how it was run: as §1
[2] = Growth inhibition of human U373 cells by MTT assay; assay type: functional, cell-based, U-373MG ATCC; conditions: U373 MG; how it was run: as §1
SK-MEL-28 = test: Growth inhibition of human SK-MEL-28 cells by MTT assay; assay type: functional, cell-based; how it was run: as §1
PC-3 = test: Growth inhibition of human PC3 cells by MTT assay; assay type: functional, cell-based; how it was run: as §1
LoVo = test: Growth inhibition of human LoVo cells by MTT assay; assay type: functional, cell-based; how it was run: as §1
KB = test: Growth inhibition of human KB cells; assay type: functional; conditions: read-out: ED50 (the source's name)
Lu1 = test: Growth inhibition of human Lu1 cells; assay type: functional; conditions: read-out: ED50 (the source's name)
[3] = Growth inhibition of hTERT expressing human RPE1 cells; assay type: functional, TERT-RPE1; conditions: RPE-1, read-out: ED50 (the source's name)
LNCaP = test: Growth inhibition of human LNCAP cells; assay type: functional; conditions: read-out: ED50 (the source's name)
Col2 = test: Growth inhibition of human Col2 cells; assay type: functional; conditions: read-out: ED50 (the source's name)
[4] = Chemical stability of the compound in cell culture medium assessed as compound recovery after 72 hrs; assay type: physicochemical; conditions: read-out: Drug recovery

| SMILES | IC50 (A549) [µM] | IC50 (SK-MEL-28) [µM] | IC50 (PC-3) [µM] | IC50 (LoVo) [µM] | EC50 (KB) [µM] | EC50 (LNCaP) [µM] | remaining at 72 h [4] [%] | IC50 [1] [µM] | IC50 [2] [µM] | EC50 (Lu1) [µM] | EC50 [3] [µM] | EC50 (Col2) [µM] |
| --- | --- | --- | --- | --- | --- | --- | --- | --- | --- | --- | --- | --- |
| CC(=O)OC1=C(CC=C(C)C)C(=O)c2ccccc2C1=O | 5 | 13 | 4 | 8 |  |  | > 95 | 31 | 30 |  |  |  |
| CCCCCCCCCCCCCC(=O)OC1=C(CC=C(C)C)C(=O)c2ccccc2C1=O | 49 | 50 | 43 | 50 |  |  | > 95 | 89 | > 100 |  |  |  |
| CCCCCCCCCCCCCCCC(=O)OC1=C(CC=C(C)C)C(=O)c2ccccc2C1=O | 38 | 33 | 35 | 29 |  |  | > 95 | 48 | 54 |  |  |  |
| CCCCCCCCCCCCCCCCCC(=O)OC1=C(CC=C(C)C)C(=O)c2ccccc2C1=O | > 100 | > 100 | > 100 | > 100 |  |  | > 95 | > 100 | > 100 |  |  |  |
| CCOC1=C(CC=C(C)C)C(=O)c2ccccc2C1=O | > 100 | > 100 | > 100 | > 100 |  |  |  | > 100 | > 100 |  |  |  |
| C=CCOC1=C(CC=C(C)C)C(=O)c2ccccc2C1=O | 26 | 23 | 28 | 22 |  |  |  | 28 | 75 |  |  |  |
| O=C1C(O)=C(/C=C/c2ccccc2)C(=O)c2ccccc21 | > 100 | > 100 | > 100 | 82 |  |  |  | 42 | > 100 |  |  |  |
| CC(C)=CCC1=C(O)C(=O)c2ccccc2C1=O [LAPACHOL] | 8 | 8 | 4 | 9 |  |  |  | 11 | 8 |  |  |  |
| O=C1C=C(O)C(=O)c2ccccc21 [LAWSONE] | 58 | > 100 | > 100 | > 100 |  |  |  | 31 | > 100 |  |  |  |

The next lines start with results.

| IC50 (A549) [µM] | IC50 (SK-MEL-28) [µM] | IC50 (PC-3) [µM] | IC50 (LoVo) [µM] | EC50 (KB) [µM] | EC50 (LNCaP) [µM] | remaining at 72 h [4] [%] | SMILES | IC50 [1] [µM] | IC50 [2] [µM] | EC50 (Lu1) [µM] | EC50 [3] [µM] | EC50 (Col2) [µM] |
| --- | --- | --- | --- | --- | --- | --- | --- | --- | --- | --- | --- | --- |
| > 100 | > 100 | 91 | 42 |  |  |  | O=C1C(O)=C(Cc2ccccc2)C(=O)c2ccccc21 | > 100 | > 100 |  |  |  |
| 34 | 31 | 27 | 25 | 12.2 | 12.2 |  | CC(C)=CCC1=C(Cl)C(=O)c2ccccc2C1=O | 33 | 26 | 12.2 | 12.2 | 12.2 |
| 59 | 73 | 65 | 57 |  |  | > 95 | CCCCCCCC/C=C\CCCCCCCC(=O)OC1=C(CC=C(C)C)C(=O)c2ccccc2C1=O | 85 | 84 |  |  |  |
| 36 | 27 | 42 | 57 |  |  |  | COC1=C(CC=C(C)C)C(=O)c2ccccc2C1=O | 36 | 78 |  |  |  |
| > 100 | > 100 | > 100 | > 100 |  |  |  | CCCOC1=C(CC=C(C)C)C(=O)c2ccccc2C1=O | > 100 | > 100 |  |  |  |
| 33 | 29 | 38 | 32 |  |  |  | CC(C)=CCOC1=C(CC=C(C)C)C(=O)c2ccccc2C1=O | 41 | > 100 |  |  |  |
| 12 | 28 | 12 | 7 |  |  |  | CC(C)=CCC/C(C)=C/CC1=C(O)C(=O)c2ccccc2C1=O | 11 | 48 |  |  |  |
| 35 | 18 | 27 | 27 |  |  | > 95 | CCCCCCCCCCCC(=O)OC1=C(CC=C(C)C)C(=O)c2ccccc2C1=O | 18 | 31 |  |  |  |
